# Screens from PubChem.
# Kir21 inh: inhibitors of mouse Kir2.1 inward-rectifier potassium channel; Inward rectifier potassium channel 2 (Mus musculus), P35561; B-score at 10 µM; hit rate 0.85% among 310,000; HEK293-Kir2.1, FluxOR thallium flux fluorescence; hits give low values;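 active = fluorescence ratio B-score at or below minus 3 SD of library scores, with starting-brightness B-score within 2 SD, cut at about -4.2 in these data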;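 also: channel flux triggered by added potassium and thallium sulfate stimulus; B-score of peak minus minimum fluorescence over baseline after thallium stimulus; more negative B-score means stronger Kir2.1 block with less thallium influx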
# TRPC6 inhibitor: mouse TRPC6 channel inhibitors, primary screen, cell-based, HEK293, membrane potential dye; Short transient receptor potential channel 6 (Mus musculus), Q61143; ACh-evoked depolarization; hits give low values; B-score at 10 µM; hit rate 1.1% among 310,000;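 active = B-score under library mean minus 3 SD, initial fluorescence not abnormally high, positive integrated signal ratio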;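 also: B-score derived from integrated fluorescence ratio over the kinetic read; more negative B-score means stronger inhibition of depolarization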
# TRPC4 inh: inhibitors of mouse TRPC4 channel, primary screen, Fluo4 calcium, HEK293 TRPC4beta/mu-opioid cells. Short transient receptor potential channel 4 (Mus musculus), Q9QUQ5. DAMGO-evoked Fluo4 calcium flux; hits give low values. B-score at 10 µM. hit rate 0.39% among 300,000;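 active = B-score over 3 SD under the library average, no early fluorescence shift, positive overall ratio signal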
#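 Material: HEK293 cells with stable TRPC4beta plus mu-opioid receptor expression / Probe or stimulus: DAMGO in two steps, submaximal then maximal / Compound: single concentration per test compound / Technique: kinetic Fluo4 fluorescence imaging of calcium influx / Read-out: per-well B score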
# TRPC4 agonist: activators of mouse TRPC4 channel, primary screen, Fluo4 calcium, HEK293 TRPC4beta/mu-opioid cells; Short transient receptor potential channel 4 (Mus musculus), Q9QUQ5; Fluo4 calcium fluorescence; hits give high values; B-score at 10 µM; hit rate 0.49% among 310,000; AID 2237, 2010;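 active = B-score above 5 SD of library B-scores, and initial fluorescence ratio not above library mean plus 5 SD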;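 also: positive B-score marks a calcium rise read as TRPC4 activation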
#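 system = HEK293 cells stably co-expressing mouse TRPC4beta and mu-opioid receptor | schedule = Fluo4 dye loading 45 min at room temperature, 110 s recording | measure = B-scored integrated calcium fluorescence ratio | signal = Fluo4 calcium-sensitive dye fluorescence, kinetic, 1 Hz baseline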
# TRPC6 activator: mouse TRPC6 channel activators, primary screen, cell-based, HEK293, membrane potential dye | Short transient receptor potential channel 6 (Mus musculus), Q61143 | HEK293-TRPC6 membrane potential dye fluorescence; hits give high values | B-score at 10 µM | hit rate 0.13% among 310,000;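 active = B-score of the integrated fluorescence ratio above library mean plus 3 SD, and starting fluorescence ratio within library mean plus 5 SD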;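 also: higher score means more depolarization so channel activation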
# TRPC4 potent: positive allosteric modulators of TRPC4, primary screen, cell-based, mouse TRPC4beta, HEK293 mu-opioid, Fluo-4 calcium. Short transient receptor potential channel 4 (Mus musculus), Q9QUQ5. DAMGO EC20, Fluo-4 Ca2+ flux; hits give high values. B-score at 10 µM. hit rate 0.42% among 310,000. AID 2227, 2009;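 active = B-score of calcium response area above 5 SD of library B-scores, with initial fluorescence ratio within 5 SD of library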;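 also: B-score of integrated fluorescence ratio over time as area under calcium response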
# Numbers without * were called inactive; i = inactive. Most compounds without a hit are left out; they make up all but 2.9% or so of the library.
SMILES,Kir21 inh,TRPC6 inhibitor,TRPC4 inh,TRPC4 agonist,TRPC6 activator,TRPC4 potent
CC(Oc1ccc(Cl)cc1Cl)C(=O)N(C)c1ccccc1 (stereo not given),-6.4*,i,i,i,i,i
Cc1ccc2nc(N(CCCN(C)C)C(=O)c3ccc(S(=O)(=O)N4CCCCCC4)cc3)sc2c1,-2.7,i,i,43*,i,14*
Cc1ccc(-c2c(C(=O)N/N=C/c3ccc(OC(C)C)cc3)nnn2-c2nonc2N)cc1,-0.57,i,i,i,i,18*
COCCn1ccc2c(OCC(=O)Nc3ccccc3OC)cccc2c1=O,2.1,i,i,i,i,i
O=[N+]([O-])c1ccc(Sc2cccc[n+]2[O-])c2nonc12,-6.3*,i,i,i,i,i
CC(Sc1nc2sc3c(c2c(=O)n1-c1ccccc1)CCCC3)C(=O)O (stereo not given),-0.42,i,i,i,i,17*
COc1ccccc1N1CCN(/N=C/C(Cl)=C/c2ccccc2)CC1,-0.47,i,i,i,i,i
C=CCN1C(=O)C2C(C(=O)NC3CCCC3)C3C=CC2(O3)C1C(=O)NC1CCCC1 (stereo not given),0.03,i,i,i,i,i
Cc1ccc(Cn2c(SCCN3CCCCC3)nc3c2c(=O)n(C)c(=O)n3C)cc1,-0.07,i,i,43*,i,70*
Cc1ccc(C(=O)N(CCCN(C)C)c2nc3ccc(Cl)cc3s2)cc1C,-3.5,i,i,i,i,i
C=CCn1c(N)cc(=O)nc1SCC(=O)Nc1ccc(C(=O)OCC)cc1,-1.4,i,i,i,i,i
O=S(=O)(c1ccccc1)N1CCCC1c1nc2ccccc2s1 (stereo not given),-4.5*,i,i,i,i,i
CN(C)CCN(C(=O)c1ccc2ccccc2c1)c1nc2cc3c(cc2s1)OCCO3,2,i,i,i,i,i
CCn1c(SC/C=C/c2ccccc2)nnc1-c1cccs1,-7.8*,i,i,i,i,i
CCc1ccc(OCC(=O)NC2CCCCC2)c(Br)c1,0.09,i,i,i,i,55*
CCCN(C(=O)CSCc1c(C)noc1C)c1c(N)n(Cc2ccccc2)c(=O)[nH]c1=O,-0.4,i,i,i,i,i
Cc1cc(C)c(CN2CCN(Cc3ccc(C)o3)C(CCO)C2)c(-n2cccn2)c1 (stereo not given),0.76,i,i,77*,i,i
COc1ccccc1C1CC(=O)NC(C)=C1C(=O)OC(C)C (stereo not given),-0.53,i,i,i,i,i
CCCCn1c(N)c(N(CC(C)C)C(=O)c2ccc(S(=O)(=O)N3CCCCC3)cc2)c(=O)[nH]c1=O,-0.54,i,i,i,i,i
CC#CC(=O)NCC1(N(C)Cc2ccccc2)Cc2ccccc2C1,0.32,i,i,i,i,i
Cc1nnc2n(-c3ccccc3)c(=O)c3c4c(sc3n12)CCCC4,-0.1,i,i,i,i,i
O=C(CCN1c2ccccc2Sc2ccccc21)OCc1nnc(-c2ccccc2)o1,-1.4,i,i,i,i,12*
Cc1ccc(C(C)(C)C)cc1S(=O)(=O)Nc1nc2ccccc2nc1Cl,1.4,i,-6*,i,i,i
OC(CN1CCN(Cc2ccccc2)CC1)Cn1c2ccccc2c2ccccc21 (stereo not given),-4.4*,i,i,i,i,i
c1ccc2nc3ccccc3nc2c1,1.1,i,i,i,i,i
SMILES,Kir21 inh,TRPC6 inhibitor,TRPC4 inh,TRPC4 agonist,TRPC6 activator,TRPC4 potent
C=CCn1c(Cc2cccs2)nnc1SC/C=C/c1ccccc1,-15*,i,i,i,i,i
Cc1sc2ncnc(N(C)CCc3ccccn3)c2c1C,0.62,i,i,80*,i,i
c1cc2c(cc1C1CCCCC1)c1c3n2CCCNC3CCC1 (stereo not given),-4.3*,i,i,i,i,i
CCOC(=O)C[C@H]1c2ccccc2S(=O)(=O)N1Cc1cccc(C(F)(F)F)c1,-4.5*,i,i,i,i,i
CN(C)CCNC(=O)/C(=C/c1ccc(-c2ccc(Cl)cc2Cl)o1)NC(=O)c1ccccc1,-5.6*,i,i,i,i,i
Cc1cc(C)n(C(=O)/C(C#N)=N\Nc2ccccc2[N+](=O)[O-])n1,2.1,i,i,i,i,i
CCOC(=O)Cc1cc(=O)c2cc(C)ccc2[nH]1,1.1,i,i,i,i,i
CCCOc1ccc(C(=O)NNC(=S)NC(=O)c2cccs2)cc1,-0.39,i,i,175*,i,i
COc1ccc(S(=O)(=O)NCc2csc(-c3cccnc3)n2)cc1,-1.4,i,i,i,i,i
Cc1ccc(OCC(=O)NNC(=O)c2ccco2)c(C)c1,-1.3,i,i,i,i,i
C/C=C(\C)CN1CCC(n2nccc2NC(=O)CCc2ccccc2)CC1,-0.46,i,-6*,46*,i,i
Cc1cc(C)c2c(=O)[nH]c(SCC(=O)c3ccc(F)c(C)c3)nc2n1,1.5,i,i,i,i,i
CC1(C)NC(=O)N(CCOCCOc2ccc3ccccc3c2Br)C1=O,-2.3,i,i,i,i,13*
CCCCNC(=O)Cn1cnc2ccc(S(=O)(=O)N3CCC(C)CC3)cc2c1=O,-0.69,i,i,i,i,i
Cc1nc2ccccc2n1Cc1ccccc1,0.58,i,i,i,i,i
Cc1cc2oc(C(=O)N(Cc3ccccc3)C3CCS(=O)(=O)C3)cc(=O)c2cc1Cl (stereo not given),2,i,i,i,i,23*
